# Results taken from ChEMBL document CHEMBL4513216, “Probing the Open Global Health Chemical Diversity Library for Multistage-Active Starting Points for Next-Generation Antimalarials” (ACS Infect Dis, 2020).
# Test: Toxicity liver stage against HepG2, at 10uM
# Type: cell-based
# Set-up: test concentration 10 uM, cell line HepG2-A16-CD81EGFP
# Details: human, HepG2-A16-CD81EGFP cells; read-out: INHIBITION
# Method in brief: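 Uninfected HepG2-A16-CD81EGFP cells, 3 × 10^3 per well, 1536-well, plated on prespotted compound at 10 μM final, parasite-free screening media added to match infected plates; puromycin 10 μM positive, DMSO 0.5% negative; run in parallel with 48 h PbLuc assay at 37 °C, 5% CO2; viability by CellTiter-Glo luminescence, normalized to controls.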
row,Compound,cytotoxicity at 10 µM [%]
1,Cc1nc(CNC(=O)CC2C(=O)NCCN2CCC(C)C)n[nH]1 (stereo unspecified),-4.44
2,CCCC(=O)NCc1ccc(N2CCCCC2)cc1,3.54
3,Cc1ccccc1C(=O)NC(C)c1cnn(C)c1 (stereo unspecified),15.7
4,CCc1noc(C(C)N2CCC(O)CC2)n1 (stereo unspecified),0.26
5,CNC(=O)c1cccc(CN2CCC(N(C)Cc3ncc(C)o3)C2)c1 (stereo unspecified),-103
6,CC(NCc1cccs1)c1ccc(OCc2nccn2C)cc1 (stereo unspecified),-7.88
7,Cc1cccc(NC(=O)c2cncc(C3CCNCC3)n2)n1,0.691
8,O=C(c1cccc(-n2cccn2)c1)N1CCCOC(CN2CCCC2)C1 (stereo unspecified),-7.33
9,CNS(=O)(=O)c1ccc(CNC(=O)c2cc(C)no2)cc1,5.12
10,CC(C)(CNc1ccc(C#N)c(C(F)(F)F)c1)C(N)=O,20.2
11,CN(Cc1cc2n(n1)CCNC2)Cc1cc(-c2ccccn2)no1,1.91
12,COc1ncccc1CNC1CCc2c(ccc(=O)n2C)C1 (stereo unspecified),-103
13,Cn1c(CN2CCC(OCc3cccnc3)CC2)cc2ccccc21,-2.65
14,CCCS(=O)(=O)N1CCN(c2cc(-n3cnc(C)c3C)ncn2)CC1,5.54
15,Cc1cccc(S(=O)(=O)NC(=O)CCc2cscn2)c1,0.983
16,Cc1nc(CCCN2CCOCC2)n(Cc2ccc(F)cc2)n1,1.69
17,O=C(NCCN1CCOCC1)N(CCCO)C1CCCc2ccccc21 (stereo unspecified),-9.69
18,CC(C)c1nn(C)c(N2CCOCC2)c1CNCc1nncn1C,5.59
19,Cc1noc(CN2CCN(CCO)CC2)n1,2.17
20,Cc1ccc(C(=O)N2CCC3(CC(N(C)c4ccncn4)C3)C2)cn1 (stereo unspecified),-6.11
21,CCOCCC(=O)N1C[C@@H]2CC[C@H]1CN(c1ncccn1)C2,2.53
22,O=C(NCC1CCOC1)Nc1ccc(OCC(F)(F)F)nc1 (stereo unspecified),-5.41
23,CN(CCC(F)(F)F)C(=O)C1CSCN1C(=O)C(C)(C)C (stereo unspecified),9.07

row,Compound,cytotoxicity at 10 µM [%]
1,CCc1noc(CN2C[C@@H]3CC[C@H]2CN(C2Cc4ccccc4C2)C3)n1,-0.268
2,c1csc(-c2noc(C3CNC3)n2)c1,-5.39
3,CN(C)c1cc(CNC(=O)c2cc(F)ccc2F)ccn1,-8.35
4,c1cnnc(N2CCCC(NCc3nc(-c4ccsc4)no3)C2)c1 (stereo unspecified),7.79
5,CC(C)CN1CC2(CCN(C(=O)C(O)c3cccc(Cl)c3)CC2)CC1=O (stereo unspecified),-1.45
6,CC(C)CN1CC2(CCN(C(=O)c3cn4cccnc4n3)CC2)CC1=O,-6.84
7,O=C(CSC1=NS(=O)(=O)c2cc(F)ccc2N1)c1ccc(Cl)cc1,10.3
8,CS(=O)(=O)N[C@@H]1CN(Cc2ccoc2)C[C@@H]2CCCO[C@@H]21,13.2
9,CN(C)c1ncc(CNC2CC(=O)N(CCc3cccc(Cl)c3)C2)s1 (stereo unspecified),-132
10,Cc1nc(-c2ccccc2)sc1C(=O)NCCNc1ncccn1,0.273
11,CC(C)(C)C(=O)N1CCCc2c(cnn2-c2ccccc2)C1,7.15
12,CCc1nnc(CN2CCc3ccc(S(N)(=O)=O)cc32)o1,1.41
13,CC(C(=O)N1CCCC1)S(=O)(=O)Cc1nc(C(C)(C)C)no1 (stereo unspecified),8.18
14,O=C(c1ccco1)N1CCc2onc(Cn3cccn3)c2C1,-1.22
15,CS(=O)(=O)CCN(CC1CCCO1)C1CCCC1 (stereo unspecified),4.4
16,CCc1nc(CN2CCCC2C(=O)NC)cs1 (stereo unspecified),-3.09
17,Cc1nc2cc(C(=O)N3C[C@@H](C(=O)O)[C@H](c4ccncc4)C3)ccc2[nH]1,0.682
18,CCC(C)Oc1ccc(CNCCc2c[nH]cn2)cc1Cl (stereo unspecified),1.09
19,O=C(NCc1ccccc1Cn1cncn1)N1CCCC1,-5
20,O=C(CN1CSCC1=O)NCC1CCN(c2ccccc2)C1 (stereo unspecified),1.19
21,Cc1nc(N2CCN3CCCCC3C2)nc2cc(S(C)(=O)=O)ccc12 (stereo unspecified),-6.25
22,CS(=O)(=O)N1CCO[C@@H]2CN(Cc3ccc(F)cc3)CC[C@@H]2C1,6.86
23,COc1ccc(OC)c(-c2nc(CN(C)Cc3nonc3C)c(C)o2)c1,13.5

row,Compound,cytotoxicity at 10 µM [%]
1,Cc1ccc(F)c(NC(=O)CCC(=O)N(C)Cc2nc(C)c[nH]2)c1,7.05
2,N#CC1C(=O)Nc2c(cnn2C2CCCC2)C12CCCC2 (stereo unspecified),-7.54
3,CCOc1ccccc1C(C(=O)O)N(C)Cc1nc(C)c[nH]1 (stereo unspecified),-5.18
4,COCCN1CCN(CC(O)c2ccc(C(F)(F)F)cc2)CC1 (stereo unspecified),-10.7
5,CC1c2ncc(COc3cccnc3)n2CCN1C(=O)Cc1ccco1 (stereo unspecified),-5.13
6,O=C1CC2(CCN(CC3CCOC3)CC2)c2ccccc2N1CC1CC1 (stereo unspecified),-9.61
7,CC(C)CC(NC(=O)CSCC(N)=O)c1cccs1 (stereo unspecified),-0.431
8,CC(=O)NCCc1ccc(S(=O)(=O)Nc2ccc(C)cc2F)s1,-5.48
9,CC(=O)NC1CCN(c2ccnc(C3CCNCC3)c2)CC1,-6.15
10,CCS(=O)(=O)c1ccc(N2CCC(NC(=O)C3CCCCC3)CC2)cc1,12
11,CCC(C)N(Cc1cc(C)n[nH]1)Cc1ccccc1Cl (stereo unspecified),6.65
12,Cc1ccc2nc(C3CCCN3Cc3nnc(C)s3)[nH]c2c1 (stereo unspecified),-2.82
13,CN(Cc1cncnc1)[C@@H]1CN(C(=O)c2ccco2)[C@@H]2CCCO[C@H]12,-113
14,CC(C)N1CCN(C)CC(Cc2cc(N(C)C)ncn2)C1 (stereo unspecified),9.25
15,CC1CCN(CC(=O)NC(C#N)c2cnn(-c3ccccc3)c2)CC1 (stereo unspecified),0.724
16,Cc1ccccc1CN1CCC2(CC1)CN(S(=O)(=O)c1ccccc1)C2,-2.78
17,Cc1cccc2c1cnn2CCC(=O)NCc1csc(C2CC2)n1,4.22
18,Cc1nc(COCc2cnc3n2CCN(CC2CCC2)C3C)cs1 (stereo unspecified),-5.63
19,CN(C)C1CCN(C(=O)NCc2ccc(Cn3cncn3)cc2)CC1,-3.6
20,CN1CCC(Oc2ccc(NC(=O)c3ccccc3Br)cc2)CC1,-15.6
21,Cc1csc(C2CCCCN2C(=O)Cn2cncn2)n1 (stereo unspecified),-0.0679
22,c1c(CN2CCCC2)nc2n1CCN(C1CCOCC1)C2,0.641
23,COCCOc1ccc(NC(=O)N2CCCC2c2ccncc2)cn1 (stereo unspecified),-3.49

row,Compound,cytotoxicity at 10 µM [%]
1,CCNc1ncc(CN2C[C@@H](CN3CCC(CO)CC3)[C@@H](CO)C2)cn1,-6.03
2,COc1cc(N2C[C@H]3CN(C(=O)c4cnccn4)C[C@H]3C2)ncn1,-141
3,Cc1noc(C)c1CN1CCCC(c2noc(C3CC3)n2)C1 (stereo unspecified),-12.8
4,CN1CCCCC(C2CCN(S(=O)(=O)c3cn(C)cn3)CC2)C1=O (stereo unspecified),3.13
5,OCCN1CCCC(c2nccnc2Oc2ccccc2)C1 (stereo unspecified),-25.5
6,Cn1ccc2c(C(=O)N3CCC(C(N)=O)CC3)cccc21,2.92
7,CC(NCC(F)(F)F)c1ccc(S(C)(=O)=O)c(F)c1 (stereo unspecified),1.79
8,CC(C)Cc1cc(C(=O)NCCc2ccc(S(C)(=O)=O)cc2)[nH]n1,-8.93
9,Cc1n[nH]c(C)c1-c1cc(-c2cc[nH]c2)nc(N)c1C#N,2.41
10,COC(=O)Cn1c(=O)[nH]c2cn(-c3ccccc3)c(=O)n21,21.6
11,O=C(c1ccco1)N1CCO[C@@H]2CN(Cc3nccs3)CC[C@@H]2C1,-111
12,O=C1CCCN1Cc1nnn2c1CN(c1cccnc1)CCC2,3.48
13,CCc1noc(C)c1C(=O)NCC(c1ccc(C)cc1)N(C)C (stereo unspecified),-5.57
14,CSCC(=O)NC1CCN(C(C)c2ccccc2)CC1 (stereo unspecified),3.63
15,Cc1n[nH]c(C2CN(Cc3csc(C4CCCCC4)n3)CCO2)n1 (stereo unspecified),23.8
16,COc1ccc(CCC(=O)Nc2cccnc2N2CCCC2)cc1Br,1.06
17,CC(C)OCc1cccc(NC(=O)N2CCCC(CCC(N)=O)C2)c1 (stereo unspecified),3.49
18,COCCN(Cc1ccc(C)cc1)CC1CCOC1 (stereo unspecified),-9.06
19,Cc1noc(C2CCN(C(=O)CCNc3ncccn3)CC2)n1,-6.38
20,CC(C)NC(=O)C1CN(C(=O)c2ccccc2)CC12CCOCC2 (stereo unspecified),-82.6
21,COc1cc(CN(C)[C@@H]2COC[C@H]2c2ccc(F)cc2)cc(OC)c1,7.67
22,O=C(Nc1ccc(CC(=O)N2CCSCC2)cc1)NC1CC1,-2.42
23,CCS(=O)(=O)N1CCN(C(=O)c2cnc3[nH]nc(C)c3c2)CC1,-5.68

row,Compound,cytotoxicity at 10 µM [%]
1,O=C(Nc1nncs1)N1CCC(CCO)CC1,-2.48
2,CCc1nc(CN2CCC(C(=O)N(C)C)CC2)cs1,3.05
3,Cc1cnc(N2CCC3(CC2)COCCN(C(C)C)C3)nc1,-121
4,CS(=O)(=O)NCc1nnc2n1CCN(Cc1cccs1)C2,-1.57
5,Cn1c(CN2CCCC(c3noc(C4CC4)n3)C2)cc(=O)n(C)c1=O (stereo unspecified),-11.2
6,COc1ccc(OC)c(C2CCN(C(=O)C3CCOCC3)C2)c1 (stereo unspecified),5.6
7,COc1ccc(OC)c(C2CC(=O)Nc3nc(N4CCOCC4)sc32)c1 (stereo unspecified),14.3
8,CCNC(=O)C1(Cc2cc(-c3ccccc3)no2)CCCN(C(C)C)C1 (stereo unspecified),1.62
9,CC(=O)Nc1nc(C(=O)N2CCCC2c2ccc(Br)cc2)cs1 (stereo unspecified),-18.4
10,N#Cc1ccccc1CN1CCCC(c2nccn2CC2CC2)C1 (stereo unspecified),2.84
11,CCCc1cc(NCCN2CCNC2=O)n2nccc2n1,-6.42
12,Cc1cccc(CN2CCC3(CC(C(=O)NCC(C)C)=NO3)C2)c1 (stereo unspecified),4.66
13,O=C1CCC(C(=O)N(Cc2ccsc2)CC2CCCO2)=NN1 (stereo unspecified),-7.97
14,CCC(NC(=O)c1nn(C)cc1C(=O)O)c1ccc(C)cc1 (stereo unspecified),-3.42
15,O=C([C@H]1CC[C@@H]2[C@@H](CCN2Cc2nccs2)O1)N1CCOCC1,-0.891
16,O=C(CNc1cc2c(cc1Cl)OCCO2)NCC(F)(F)F,0.49
17,CC[C@@]1(O)CCN(C(=O)CCNC(=O)c2ccc(F)cc2)C[C@H]1O,0.0652
18,Cc1cc(CNC(=O)NC(C)c2ccc(N3CCOCC3)cc2)no1 (stereo unspecified),-17.4
19,CCCn1cc(S(=O)(=O)N[C@H]2CN(CCO)C[C@@H]2C2CC2)cn1,-11.3
